Experimental data pooled from the literature.
Compare with care: the assays were run in different laboratories.
Effect on: cell growth or viability

Cc1cc(=O)oc2ccc(-c3cc(-c4ccc(Br)cc4)nc(N)n3)c(O)c12  inhibition (KB; MTT; 2 µg/mL; 72 h): 0%
COC(=O)COc1ccc(NC(=O)C2(c3cccc(Br)c3)CC2)c(C)c1  GI50 (U-937; ATP luminescence; 72 h): 3.2 µM
COc1cc(Nc2nccc(-c3cnn4nc(OC)ccc34)n2)cc(C(F)(F)F)c1  IC50 (SNU1; ATP luminescence): 0.19 µM
C=CC(=O)N1CCN(c2cc(-c3noc([C@@]4(C)CCCc5sc(N)c(C#N)c54)n3)nc(N3CCN(C)C[C@@H]3C)c2)CC1  EC50 (LS-513; 5 days): 4.7 µM
Cn1nnc2c(C(N)=O)ncn2c1=O  EC50 (SNU1): 243 µM
COc1ccc(-c2cc(-c3ccc4oc(=O)cc(C)c4c3O)nc(N)n2)cc1  inhibition (KB; MTT; 128 µg/mL; 72 h): 28%
COC(=O)COc1cccc(NC(=O)C2(c3cccc(C)c3)CC2)c1  GI50 (U-937; ATP luminescence; 72 h): > 200 µM
Cc1ccc(-c2cc(-c3ccc4oc(=O)cc(C)c4c3O)nc(N)n2)cc1  inhibition (KB; MTT; 8 µg/mL; 72 h): 0%
CCn1c(-c2nonc2N)nc2c(C#CC(C)(C)O)ncc(OC[C@H]3CCCNC3)c21  EC50 (UACC-903; resazurin; 72 h): 83 µM
COC(=O)COc1ccc(NC(=O)C2(c3cccc(C)c3)CC2)c(C)c1  GI50 (U-937; ATP luminescence; 72 h): 6.8 µM
C=CC(=O)N1CCC[C@@H](n2nc(-c3ccc(Oc4ccccc4)cc3)c3c(N)ncnc32)C1  GI50 (MINO; ATP luminescence; 72 h): 6.31 µM
COC(=O)COc1ccc(NC(=O)C2(c3ccccc3)CC2)cc1Br  GI50 (U-937; ATP luminescence; 72 h): 6.1 µM
Cc1cc(=O)oc2ccc(-c3cc(-c4cccc(Cl)c4)nc(N)n3)c(O)c12  inhibition (KB; MTT; 2 µg/mL; 72 h): 0%
